Laboratory results published in ChEMBL document CHEMBL1641456, “Design, synthesis, and pharmacological evaluation of azetedine and pyrrolidine derivatives as dual norepinephrine reuptake inhibitors and 5-HT(1A) partial agonists” (Bioorg Med Chem Lett, 2011).

Assays:
[1] = biological target: Sodium-dependent dopamine transporter (Homo sapiens, UniProt Q01959); experiment: Displacement of [3H]WIN-35,428 from human DAT by scintillation proximity assay
Outline: (§1)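 Human transporter binding by scintillation proximity assay: inhibition of [³H]nisoxetine (NET), [³H]WIN 35,428 (DAT) or [³H]citalopram (SERT) binding measured. Ki values are the mean of at least two experiments, each run in duplicate.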

[2] = biological target: T1, Sodium-dependent noradrenaline transporter (Homo sapiens, UniProt P23975); experiment: Displacement of [3H]nisoxetine from human NET by scintillation proximity assay; outline: as §1
T1 sequence (P23975 whole entry): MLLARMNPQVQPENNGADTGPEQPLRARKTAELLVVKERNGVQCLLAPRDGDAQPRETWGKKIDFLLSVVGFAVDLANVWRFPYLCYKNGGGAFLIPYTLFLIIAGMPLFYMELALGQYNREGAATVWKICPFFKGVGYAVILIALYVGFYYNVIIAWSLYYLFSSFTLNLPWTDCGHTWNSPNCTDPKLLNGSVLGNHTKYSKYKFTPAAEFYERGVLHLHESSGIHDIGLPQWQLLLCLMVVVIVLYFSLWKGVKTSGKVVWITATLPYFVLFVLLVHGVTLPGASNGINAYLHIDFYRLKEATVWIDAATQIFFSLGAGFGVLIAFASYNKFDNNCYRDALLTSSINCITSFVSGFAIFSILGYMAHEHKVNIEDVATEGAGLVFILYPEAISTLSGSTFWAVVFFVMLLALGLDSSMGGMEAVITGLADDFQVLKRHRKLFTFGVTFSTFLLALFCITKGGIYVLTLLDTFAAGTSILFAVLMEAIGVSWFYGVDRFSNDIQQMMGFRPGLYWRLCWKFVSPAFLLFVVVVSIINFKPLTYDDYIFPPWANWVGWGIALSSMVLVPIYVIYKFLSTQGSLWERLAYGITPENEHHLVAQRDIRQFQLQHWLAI

[3] = biological target: Sodium-dependent serotonin transporter (Homo sapiens, UniProt P31645); experiment: Displacement of [3H]citalopram from human SERT by scintillation proximity assay; outline: as §1
Chain of Sodium-dependent serotonin transporter (P31645 whole entry): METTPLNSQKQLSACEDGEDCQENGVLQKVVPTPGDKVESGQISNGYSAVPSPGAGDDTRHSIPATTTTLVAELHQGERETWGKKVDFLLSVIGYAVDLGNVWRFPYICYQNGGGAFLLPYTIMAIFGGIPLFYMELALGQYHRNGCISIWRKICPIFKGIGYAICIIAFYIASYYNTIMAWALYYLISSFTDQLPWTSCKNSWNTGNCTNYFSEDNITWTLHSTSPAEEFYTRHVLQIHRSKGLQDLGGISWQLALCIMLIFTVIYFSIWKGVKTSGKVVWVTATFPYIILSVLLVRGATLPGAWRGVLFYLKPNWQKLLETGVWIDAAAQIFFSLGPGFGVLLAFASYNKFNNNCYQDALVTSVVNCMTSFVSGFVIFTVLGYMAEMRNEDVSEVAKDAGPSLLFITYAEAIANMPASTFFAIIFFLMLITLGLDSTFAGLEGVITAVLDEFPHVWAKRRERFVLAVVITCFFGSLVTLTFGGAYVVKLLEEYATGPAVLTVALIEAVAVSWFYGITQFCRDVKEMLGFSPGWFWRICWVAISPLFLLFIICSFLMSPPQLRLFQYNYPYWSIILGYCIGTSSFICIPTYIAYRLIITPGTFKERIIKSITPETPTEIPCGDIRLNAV

[4] = biological target: T2, 5-hydroxytryptamine receptor 1A (Homo sapiens, UniProt P08908); experiment: Displacement of [3H]8-OH-DPAT from human cloned 5HT1A receptor by liquid scintillation spectrophotometry
T2 sequence (P08908 whole entry): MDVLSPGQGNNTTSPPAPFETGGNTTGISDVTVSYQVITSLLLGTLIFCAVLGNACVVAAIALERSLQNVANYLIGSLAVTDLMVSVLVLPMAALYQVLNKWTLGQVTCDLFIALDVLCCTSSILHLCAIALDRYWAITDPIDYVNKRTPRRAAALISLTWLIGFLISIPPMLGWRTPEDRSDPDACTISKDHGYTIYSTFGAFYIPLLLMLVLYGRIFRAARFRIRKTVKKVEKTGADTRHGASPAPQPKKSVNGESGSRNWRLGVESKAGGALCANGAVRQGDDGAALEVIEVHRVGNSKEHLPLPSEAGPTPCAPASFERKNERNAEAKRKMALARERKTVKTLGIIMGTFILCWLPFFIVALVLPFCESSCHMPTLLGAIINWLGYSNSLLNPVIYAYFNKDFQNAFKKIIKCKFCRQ

Rattus norvegicus [5] = experiment: In vivo NET occupancy in rat brain at 10 mg/kg, sc after 1 hr; format: functional; settings: route subcutaneous
Outline: (§2)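 Ex vivo receptor occupancy of NET and 5-HT1A in rat brain, collected 1 h after 10 mg/kg subcutaneous dosing.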

[6] = biological target: T2, 5-hydroxytryptamine receptor 1A; experiment: Agonist activity at 5HT1A receptor by GTPgammaS binding assay; format: functional
[7] = Half life in dog at 5 mg/kg, po; format: ADME, organism-based, Canis lupus familiaris; parameters: dose 5 mg/kg, route oral; settings: in vivo
Rattus norvegicus [8] = experiment: In vivo 5HT1A receptor occupancy in sc dosed rat brain; format: functional
Outline: (§3)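 Ex vivo NET and 5-HT1A occupancy in rat brain from a subcutaneous dose–response, read 1 h post-dose. ID50 derived from the dose–response. For 5-HT1A, the dose giving 10% receptor occupancy was also determined.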

[9] = Drug level in rat brain at 10 mg/kg, sc after 1 hr; format: ADME, organism-based; parameters: dose 10 mg/kg, route subcutaneous; settings: read-out: Drug uptake
Outline: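 Rats dosed subcutaneously at 10 mg/kg; total brain drug concentration measured 1 h post-dose. Reported as mean with SEM, n = 4.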

Rattus norvegicus [10] = experiment: In vivo NET occupancy in sc dosed rat brain; format: functional; settings: read-out: ID50 (the source's name); outline: as §3
[11] = Cmax in dog at 5 mg/kg, po after 1 hr; format: ADME, organism-based, Canis lupus familiaris; parameters: dose 5 mg/kg, route oral; settings: in vivo
[12] = biological target: T1, Sodium-dependent noradrenaline transporter; experiment: […] at human cloned NET expressed in HEK293 cells by FLIPR assay; format: functional, cell-based
[13] = Tmax in dog at 5 mg/kg, po; format: ADME, organism-based, Canis lupus familiaris; parameters: dose 5 mg/kg, route oral; settings: in vivo
[14] = AUC ( 0 to 24 hrs) in dog at 5 mg/kg, po after 1 hr; format: ADME, organism-based, Canis lupus familiaris; parameters: time < 24 hr, dose 5 mg/kg, route oral; settings: plasma
Rattus norvegicus [15] = experiment: In vivo 5HT1A receptor occupancy in rat brain at 10 mg/kg, sc after 1 hr; format: functional; settings: route subcutaneous; outline: as §2

Chain of Sodium-dependent dopamine transporter (Q01959 whole entry): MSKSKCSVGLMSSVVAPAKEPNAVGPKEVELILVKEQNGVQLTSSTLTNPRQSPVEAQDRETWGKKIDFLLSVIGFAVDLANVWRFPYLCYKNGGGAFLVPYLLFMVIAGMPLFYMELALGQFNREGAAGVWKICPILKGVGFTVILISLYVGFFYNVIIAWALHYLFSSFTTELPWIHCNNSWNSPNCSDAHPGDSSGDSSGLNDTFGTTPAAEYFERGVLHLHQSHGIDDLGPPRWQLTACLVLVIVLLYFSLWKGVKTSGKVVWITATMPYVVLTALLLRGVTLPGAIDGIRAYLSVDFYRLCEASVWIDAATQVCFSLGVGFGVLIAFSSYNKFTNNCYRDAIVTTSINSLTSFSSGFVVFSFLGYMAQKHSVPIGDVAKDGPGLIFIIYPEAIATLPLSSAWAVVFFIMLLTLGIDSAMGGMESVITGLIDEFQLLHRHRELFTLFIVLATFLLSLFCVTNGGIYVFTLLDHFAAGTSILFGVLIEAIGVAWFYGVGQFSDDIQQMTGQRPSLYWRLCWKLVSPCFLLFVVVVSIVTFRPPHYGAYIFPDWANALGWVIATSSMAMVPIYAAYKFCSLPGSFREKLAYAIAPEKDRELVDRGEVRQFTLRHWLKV

Row | SMILES | Ki [1] | Ki [2] | Ki [3] | Ki [4] | other results
1 | c1ccc(Oc2ccccc2OC2CNC2)cc1 | 2090 nM | 1640 nM | 2670 nM | 57 nM | –
2 | Fc1ccccc1Oc1ccccc1OC1CNC1 | 2040 nM | 528 nM | > 4710 nM | 22 nM | –
3 | Fc1ccccc1Oc1cccc(F)c1OC1CNC1 | > 4860 nM | 507 nM | > 4710 nM | 12 nM | –
4 | Fc1cccc(Oc2ccccc2Cl)c1OC1CNC1 | 4700 nM | 198 nM | 1710 nM | 14 nM | –
5 | Fc1cccc(Cl)c1Oc1cccc(F)c1OC1CNC1 | > 6460 nM | 138 nM | > 4900 nM | 1 nM | Activity (Rattus norvegicus [5]): 87%; EC50 [6]: 197 nM; half-life [7]: 2.35 h; ID10 (Rattus norvegicus [8]): < 1 mg/kg; concentration at 1 h [9]: 5900 ng/mL; ED50 (Rattus norvegicus [10]): 1.2 mg/kg; Cmax [11]: 919 ng/mL; EC50 [12]: 28 nM; Tmax [13]: 1 h; AUC(0-t) at 24 h [14]: 3480 ng·h/mL; Activity (Rattus norvegicus [15]): 81%
6 | Cc1cccc(F)c1Oc1cccc(F)c1OC1CNC1 | > 6460 nM | 116 nM | 1160 nM | 3 nM | Activity (Rattus norvegicus [5]): 84%; EC50 [6]: 225 nM; half-life [7]: 3.01 h; concentration at 1 h [9]: 5690 ng/mL; Cmax [11]: 525 ng/mL; EC50 [12]: 239 nM; Tmax [13]: 1 h; AUC(0-t) at 24 h [14]: 2800 ng·h/mL; Activity (Rattus norvegicus [15]): 76%
7 | Fc1cccc(F)c1Oc1cccc(F)c1OC1CNC1 | > 6410 nM | 482 nM | > 4620 nM | < 3 nM | –
8 | Fc1cccc(Oc2c(Cl)cccc2Cl)c1OC1CNC1 | > 5940 nM | 164 nM | > 4620 nM | 6 nM | –
9 | Cc1cccc(Cl)c1Oc1cccc(F)c1OC1CNC1 | > 6410 nM | 433 nM | > 4610 nM | 16 nM | –
10 | Fc1cccc(Oc2cccc(Cl)c2Cl)c1OC1CNC1 | 312 nM | 374 nM | 94 nM | 16 nM | –
11 | Fc1ccccc1Oc1ccccc1OC1CCNCC1 | 4510 nM | 1000 nM | > 4710 nM | 693 nM | –
12 | Fc1ccccc1Oc1cccc(F)c1OC1CCNCC1 | 2190 nM | 489 nM | > 4650 nM | 30 nM | –
13 | Fc1cccc(Cl)c1Oc1cccc(F)c1OC1CCNCC1 | > 6370 nM | 218 nM | 2040 nM | 8 nM | –
14 | Cc1cccc(F)c1Oc1cccc(F)c1OC1CCNCC1 | > 6460 nM | 323 nM | 3250 nM | 4 nM | –
15 | Fc1ccccc1Oc1cccc(F)c1OC1CCCNC1 (centres undefined) | > 5590 nM | 1950 nM | > 4710 nM | 90 nM | –
16 | Fc1ccccc1Oc1ccccc1OC1CCNC1 (centres undefined) | > 6220 nM | 1350 nM | > 4710 nM | 193 nM | –
17 | Fc1ccccc1Oc1cccc(F)c1OC1CCNC1 (centres undefined) | 3880 nM | 1020 nM | > 4710 nM | 8 nM | –
18 | Fc1cccc(Oc2ccccc2Cl)c1OC1CCNC1 (centres undefined) | 2030 nM | 192 nM | 2230 nM | 19 nM | –
19 | Cc1cccc(F)c1Oc1cccc(F)c1OC1CCNC1 (centres undefined) | > 6460 nM | 328 nM | > 4690 nM | 4 nM | –
20 | Fc1cccc(Cl)c1Oc1cccc(F)c1OC1CCNC1 (centres undefined) | > 6460 nM | 226 nM | > 4900 nM | – | Activity (Rattus norvegicus [5]): 54%; concentration at 1 h [9]: 5620 ng/mL; EC50 [12]: 97 nM; Activity (Rattus norvegicus [15]): 73%
21 | Fc1cccc(Cl)c1Oc1cccc(F)c1O[C@H]1CCNC1 | > 5870 nM | 1010 nM | > 4530 nM | – | –
22 | Fc1cccc(Cl)c1Oc1cccc(F)c1O[C@@H]1CCNC1 | > 5870 nM | 110 nM | > 4530 nM | – | half-life [7]: 1.85 h; Cmax [11]: 146 ng/mL; Tmax [13]: 1 h; AUC(0-t) at 24 h [14]: 560 ng·h/mL
23 | Fc1cccc(Cl)c1Oc1ncccc1OC1CCNC1 (centres undefined) | > 4620 nM | 1140 nM | > 6130 nM | 203 nM | –
24 | Fc1cccc(Cl)c1Oc1ncccc1OC1CNC1 | > 4260 nM | 73 nM | > 6280 nM | 64 nM | –
25 | Fc1ccccc1Oc1cccc(F)c1C1CCNCC1 | – | – | – | – | Activity (Rattus norvegicus [5]): 80%; concentration at 1 h [9]: 2230 ng/mL; Activity (Rattus norvegicus [15]): 62%
